The target in test [1] is T1, Delta-type opioid receptor (Rattus norvegicus, UniProt P33533). The test is described as follows: In vitro binding affinity to Opioid receptor delta 1 in rat brain membranes by [3H]DADLE (Tyr-D-Ala-Gly-Phe-D-Leu) displacement. Type of test: cell membranes. In outline:
(§1)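 [3H]DADLE (2 nM) was bound to daily-prepared rat brain membranes for 2 h at 25 °C in 50 mM Tris-HCl pH 7.4 with 100 mM choline chloride, 3 mM MnCl2, DAMGO to block mu sites, and protease inhibitor cocktail. Nonspecific binding was defined with 20 µM levallorphan. Ten drug concentrations were run twice. Ki from IC50 by Cheng–Prusoff.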

The target in test [2] is T2, Kappa-type opioid receptor (Cavia porcellus, UniProt P41144). The test can be described thus: In vitro radioligand binding assay, for inhibition of [3H]U-69593 binding to Opioid receptor kappa 1, in guinea pig brain membranes. Format: cell membranes. In outline:
(§2)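 Guinea pig brain membranes were homogenised in ice-cold 10 mM Tris-HCl pH 7.0, centrifuged twice at 30000g, and resuspended in 50 mM Tris-HCl pH 7.4. [3H]U69,593 (2 nM) was incubated 2 h at 25 °C with protease inhibitor cocktail and 1 µg/mL captopril. Nonspecific binding was defined with 1 µM U69,593. Ten drug concentrations were run twice. Ki = IC50/(1+[L]/Kd).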

The target of test [3] is T3, Mu-type opioid receptor (Rattus norvegicus, UniProt P33535). The test can be described thus: In vitro radioligand binding assay, for inhibition of [3H]DAMGO (Tyr-D-Ala-Gly-(Me)-Phe-Gly-ol) binding to Opioid receptor mu 1 in rat brain membranes. Format: cell membranes. In short, it runs like this:
(§3)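 Rat brain membranes prepared daily: homogenised in ice-cold 10 mM Tris-HCl pH 7.0, centrifuged twice at 30000g for 10 min, resuspended in 50 mM Tris-HCl pH 7.4. Incubation 2 h at 25 °C in 50 mM Tris-HCl pH 7.4 with protease inhibitor cocktail. Nonspecific binding was defined with 20 µM levallorphan. Ten drug concentrations were run twice. Ki = IC50/(1+[L]/Kd).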

The nature of test [4]: Ki ratio of mu to delta receptor.
Test [5] is described as follows: IC50 ratio of mu to delta receptor.
For test [6], the target named is T2, Kappa-type opioid receptor. The test can be described thus: In vitro radioligand binding assay, for inhibition of [3H]U-69593 binding to Opioid receptor kappa 1, in guinea pig brain membranes, at highest concentration of 7000 nM tested. Type of test: cell membranes. In outline: as §2
In test [7] the target is T3, Mu-type opioid receptor. The test is described as follows: In vitro radioligand binding assay, for inhibition of [3H]DAMGO (Tyr-D-Ala-Gly-(Me)-Phe-Gly-ol) binding to Opioid receptor mu 1 in rat brain membranes at highest concentration of 5600 nM tested. Format: cell membranes. In outline:
as §3

The target in test [8] is T2, Kappa-type opioid receptor. The test is described as follows: In vitro radioligand binding assay, for inhibition of [3H]U-69593 binding to Opioid receptor kappa 1, in guinea pig brain membranes, at highest concentration of 8000 nM tested. Type of test: cell membranes. In outline:
as §2

In test [9] the target is T3, Mu-type opioid receptor. The test can be described thus: In vitro radioligand binding assay, for inhibition of [3H]DAMGO (Tyr-D-Ala-Gly-(Me)-Phe-Gly-ol) binding to Opioid receptor mu 1 in rat brain membranes at highest concentration of 6300 nM tested. Type of test: cell membranes. In short, it runs like this:
as §3

Test [10] concerns the target T3, Mu-type opioid receptor. The test can be described thus: In vitro radioligand binding assay, for inhibition of [3H]DAMGO (Tyr-D-Ala-Gly-(Me)-Phe-Gly-ol) binding to Opioid receptor mu 1 in rat brain membranes at highest concentration of 6800 nM tested. Format: cell membranes. In outline: as §3
Test [11] addresses T1, Delta-type opioid receptor. The test can be described thus: In vitro radioligand binding assay, for inhibition of [3H]DADLE (Tyr-D-Ala-Gly-Phe-D-Leu) binding to Opioid receptor delta 1, in rat brain membranes at highest concentration of 1700 nM tested. Format: cell membranes. In short, it runs like this: as §1
Test [12] has as its target Delta-type opioid receptor (Mus musculus, UniProt P32300). The test is described as follows: Agonist activity using electrically induced smooth muscle contraction of mouse vas deferens. Type of test: functional.
Test [13] concerns the target Mu-type opioid receptor (Cavia porcellus, UniProt P97266). The test can be described thus: Agonist activity using strips of guinea pig ileum longitudinal muscle myenteric plexus. Format: functional, tissue-based. In outline:
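Longitudinal muscle–myenteric plexus strips from male Hartley guinea pigs (250–500 g) at 1 g tension in Krebs bicarbonate, 37 °C, 95% O2/5% CO2. Transmural stimulation at 0.1 Hz, 0.4 ms pulses, supramaximal voltage. Cumulative agonist doses; % inhibition of contraction height. IC50 by nonlinear least squares.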

For test [14], the target named is T3, Mu-type opioid receptor. The test is described as follows: In vitro radioligand binding assay, for inhibition of [3H]-DAMGO (Tyr-D-Ala-Gly-(Me)-Phe-Gly-ol) binding to Opioid receptor mu 1 in rat brain membranes at highest concentration of 6600 nM tested. Type of test: cell membranes. In short, it runs like this:
as §3

Bounds are passed on as bounds.

T1 sequence (P33533 whole entry): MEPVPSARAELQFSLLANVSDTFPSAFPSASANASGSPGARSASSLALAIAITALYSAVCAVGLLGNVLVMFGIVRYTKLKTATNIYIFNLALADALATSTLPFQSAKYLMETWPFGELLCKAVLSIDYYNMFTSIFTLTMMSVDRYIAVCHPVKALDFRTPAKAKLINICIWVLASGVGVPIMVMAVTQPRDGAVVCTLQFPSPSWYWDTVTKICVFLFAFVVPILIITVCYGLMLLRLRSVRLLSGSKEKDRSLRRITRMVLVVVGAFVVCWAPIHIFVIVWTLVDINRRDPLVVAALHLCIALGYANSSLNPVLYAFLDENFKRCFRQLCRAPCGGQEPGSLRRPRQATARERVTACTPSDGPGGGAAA
Chain of Mu-type opioid receptor (Cavia porcellus, UniProt P97266) (P97266 whole entry): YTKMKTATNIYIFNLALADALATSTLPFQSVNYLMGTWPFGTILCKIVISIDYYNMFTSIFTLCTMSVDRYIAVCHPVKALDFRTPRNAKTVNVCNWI
Chain of Delta-type opioid receptor (Mus musculus, UniProt P32300) (P32300 whole entry): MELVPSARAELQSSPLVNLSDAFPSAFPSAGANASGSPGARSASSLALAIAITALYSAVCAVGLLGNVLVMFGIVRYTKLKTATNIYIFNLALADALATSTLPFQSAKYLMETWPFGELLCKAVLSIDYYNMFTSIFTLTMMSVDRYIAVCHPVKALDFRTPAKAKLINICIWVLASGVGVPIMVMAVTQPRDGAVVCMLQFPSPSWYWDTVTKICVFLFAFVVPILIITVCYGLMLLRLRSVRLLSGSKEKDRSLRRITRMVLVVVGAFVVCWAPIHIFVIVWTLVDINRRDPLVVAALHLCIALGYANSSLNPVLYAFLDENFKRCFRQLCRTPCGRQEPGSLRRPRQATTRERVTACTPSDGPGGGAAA
T2 sequence (P41144 whole entry): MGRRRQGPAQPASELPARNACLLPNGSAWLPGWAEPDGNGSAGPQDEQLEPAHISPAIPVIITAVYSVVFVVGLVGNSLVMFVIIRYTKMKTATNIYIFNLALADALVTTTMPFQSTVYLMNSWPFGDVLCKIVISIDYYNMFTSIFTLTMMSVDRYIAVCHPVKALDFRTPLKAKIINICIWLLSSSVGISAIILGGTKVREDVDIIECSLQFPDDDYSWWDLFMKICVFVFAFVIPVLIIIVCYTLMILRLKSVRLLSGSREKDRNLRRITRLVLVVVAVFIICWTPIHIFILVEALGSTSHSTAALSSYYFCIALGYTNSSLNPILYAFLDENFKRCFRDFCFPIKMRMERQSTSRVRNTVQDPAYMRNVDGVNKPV
T3 sequence (P33535 whole entry): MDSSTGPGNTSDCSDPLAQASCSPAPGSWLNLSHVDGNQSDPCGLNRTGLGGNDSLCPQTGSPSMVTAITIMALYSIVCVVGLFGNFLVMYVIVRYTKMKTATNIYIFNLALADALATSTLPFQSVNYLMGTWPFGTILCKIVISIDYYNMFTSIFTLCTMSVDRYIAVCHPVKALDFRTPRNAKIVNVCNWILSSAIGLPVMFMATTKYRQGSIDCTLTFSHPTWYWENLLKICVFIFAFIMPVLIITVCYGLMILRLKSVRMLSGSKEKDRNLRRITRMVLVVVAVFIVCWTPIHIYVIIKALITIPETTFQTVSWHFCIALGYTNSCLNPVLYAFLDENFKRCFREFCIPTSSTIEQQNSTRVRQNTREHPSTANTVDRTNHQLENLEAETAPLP

As to `C=CCN1C[C@H](C)N([C@@H](c2ccccc2)c2ccc(C(=O)N(CC)CC)cc2)C[C@H]1C`, the Ki in test [1] is 0.5 nM; in test [2], 3 µM; in test [3], 3 µM. Further, the Ki ratio in [4] was above 3600. Further, in [5], the Ratio was 813.
On to `CCN(CC)C(=O)c1ccc(C(c2ccccc2)N2CCN(C)CC2)cc1` (stereo not drawn), for which the Ki in [1] was 43.2 nM; in [6], 10 µM; in [7], 10 µM. Moreover, the Ki ratio in test [4] is above 130.
Regarding `CCN(CC)C(=O)c1ccc(C(c2cccc(OC)c2)C2CCN(C)CC2)cc1` (stereo not drawn), the Ki came to 328 nM in test [1], 10 µM in [8] and 10 µM in test [9]. The Ki ratio in test [4] is above 15.
In the case of `CCN(CC)C(=O)c1ccc(C(OCCN(C)C)c2cccc(OC)c2)cc1` (stereo not drawn), the Ki in [1] came to 258 nM; in [8], 10 µM; in test [10], 10 µM. The Ki ratio in [4] was above 20.
On to `CCN(CC)C(=O)c1ccc(C(c2ccccc2)N2CCNCC2)cc1` (stereo not drawn), for which the Ki stood at 4.85 nM in test [1] and 10 µM in test [10]. For the same compound, the Ki ratio in test [4] is above 1400.
Turning to `CCN(CC)C(=O)c1ccc(C(c2ccccc2)N2CCCCC2)cc1` (stereo not drawn), the Ki stood at 3 µM in test [11], 10 µM in test [6] and 10 µM in test [10]. In test [4], the Ki ratio is above 4.
Turning to `CCN(CC)C(=O)c1ccc(C(=C2CCNCC2)c2cccc(OC)c2)cc1`, the results for the IC50 in test [12] and in test [13] were 125 nM and 27.7 µM, respectively. In addition, the Ki was found to be 5 nM in [1], 10 µM in test [8] and 10 µM in test [9]. The Ki ratio in [4] is above 1200. Further, in [5], the Ratio came out at 220.
Consider `C=CCN1CCC(C(c2ccc(C(=O)N(CC)CC)cc2)c2cccc(OC)c2)CC1` (stereo not drawn), for which the Ki in test [1] is 27 nM; in test [8] it was 10 µM; in [9], 10 µM. Moreover, the Ki ratio in test [4] is above 200.
`C=CCN1CCN(C(c2ccc(C(=O)N(CC)CC)cc2)c2cccc(OC)c2)CC1` (stereo not drawn): the IC50 in test [12] was 33.1 nM; in test [13], 20.3 µM. For the same compound, the Ki in test [1] is 27 nM; in test [2], 10 µM; in test [3] it was 10 µM. For the same compound, in [4], the Ki ratio is above 230. In test [5], the Ratio was 610.
As for `CCCN1CCN(C(c2ccccc2)c2ccc(C(=O)N(CC)CC)cc2)CC1` (stereo not drawn), the results for the Ki in [1], in test [6] and in [10] were 44.2 nM, 10 µM and 10 µM, respectively. Further, in test [4], the Ki ratio is above 150.
In the case of `C=CCN1CCN(C(c2ccccc2)c2ccc(C(=O)N(CC)CC)cc2)CC1` (stereo not drawn), the inhibitory constant (Ki) turned out to be 10.5 nM in test [1] and 10 µM in test [14]. For the same compound, the Ki ratio in [4] was above 600.
As for `CCN(CC)C(=O)c1ccc(C(c2ccccc2)N2CCOCC2)cc1` (stereo not drawn), the Ki is 3 µM in [11], 10 µM in test [6] and 10 µM in test [10]. Further, in test [4], the Ki ratio was above 4.
As for `C=CCN1C[C@H](C)N([C@H](c2ccc(C(=O)N(CC)CC)cc2)c2cccc(OC)c2)C[C@H]1C` [SNC-80], the Ki in [2] was 11.7 µM; in test [3], 3.97 µM.
`CCN(CC)C(=O)c1ccc(C(c2ccccc2)N2CCN(Cc3ccccc3)CC2)cc1` (stereo not drawn): the IC50 in test [12] amounted to 25.7 nM; in test [13], 9.85 µM. Moreover, the Ki in test [1] was 1.48 nM; in [6], 2 µM; in test [10], 10 µM. For the same compound, the Ki ratio in test [4] was above 4500. Further, the Ratio in test [5] was 382.
Take `CCN(CC)C(=O)c1ccc(C(=C2CCN(Cc3ccccc3)CC2)c2cccc(OC)c2)cc1`: the Ki in [1] stood at 12 nM; in [2], 7.65 µM; in test [9], 10 µM. For the same compound, the Ki ratio in test [4] is above 500.
In the case of `CCN(CC)C(=O)c1ccc(C(c2cccc(OC)c2)C2CCNCC2)cc1` (stereo not drawn), the values for the Ki in test [1], in test [8] and in test [9] were 20 nM, 10 µM and 10 µM, respectively. Also, the Ki ratio in test [4] was above 300.
With `CCN(CC)C(=O)c1ccc(C(NCCN(C)C)c2cccc(OC)c2)cc1` (stereo not drawn), the inhibition constant Ki in test [1] is 622 nM; in [8] it was 10 µM; in test [10], 10 µM. Besides, the Ki ratio in [4] is above 10.
Regarding `CCN(CC)C(=O)c1ccc(C(c2cccc(OC)c2)N(C)CCN(C)C)cc1` (stereo not drawn), the Ki in test [1] was 248 nM; in test [8], 10 µM; in test [10], 10 µM. In [4], the Ki ratio was above 20.
